Results from ChEMBL document CHEMBL1142735, “Discovery of a new series of centrally active tricyclic isoxazoles combining serotonin (5-HT) reuptake inhibition with alpha2-adrenoceptor blocking activity” (J Med Chem, 2005).
pKi: −log10 of the molar value.

Tests used:
[1] = molecular target: Sodium-dependent serotonin transporter (Homo sapiens, UniProt P31645); test: Binding affinity for serotonin transporter
Summary of the method: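 Human platelet membranes (50 µg protein) in 50 mM Tris-HCl pH 7.4 with 120 mM NaCl and 5 mM KCl. Competition against [3H]paroxetine (0.5 nM), 60 min at 25 °C. Nonspecific binding defined with imipramine (1 µM). Filtration over 0.1% PEI-presoaked GF/B, washed with incubation buffer. Sigmoidal fit of specific binding; Ki via Cheng-Prusoff.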

[2] = molecular target: T1, Alpha-2C adrenergic receptor (Homo sapiens, UniProt P18825); test: Binding affinity for alpha-2C adrenergic receptor
T1 sequence (P18825 whole entry): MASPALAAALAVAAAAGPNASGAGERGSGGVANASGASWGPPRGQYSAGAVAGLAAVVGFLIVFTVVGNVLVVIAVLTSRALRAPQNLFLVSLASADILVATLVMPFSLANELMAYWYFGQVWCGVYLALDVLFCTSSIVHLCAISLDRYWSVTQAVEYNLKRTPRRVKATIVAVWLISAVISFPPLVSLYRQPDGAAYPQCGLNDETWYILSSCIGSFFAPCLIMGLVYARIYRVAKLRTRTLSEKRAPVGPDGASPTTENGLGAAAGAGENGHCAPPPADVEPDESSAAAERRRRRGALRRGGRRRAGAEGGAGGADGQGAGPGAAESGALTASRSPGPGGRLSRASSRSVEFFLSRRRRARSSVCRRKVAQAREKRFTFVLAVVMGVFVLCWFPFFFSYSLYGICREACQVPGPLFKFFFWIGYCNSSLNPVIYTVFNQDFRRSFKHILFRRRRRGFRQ
Summary of the method: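 Human alpha2C receptor stably expressed in CHO cell membranes (5-10 µg protein) in 25 mM glycylglycine, pH 7.6. Competition against [3H]rauwolscine (1 nM), 30 min at 25 °C. Nonspecific binding defined with spiroxatrine (1 µM). Rapid filtration over GF/B, washed with ice-cold 50 mM Tris-HCl pH 8.0, scintillation counting. Sigmoidal curves fitted; Ki by Cheng-Prusoff.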

Sodium-dependent serotonin transporter, sequence (P31645 whole entry): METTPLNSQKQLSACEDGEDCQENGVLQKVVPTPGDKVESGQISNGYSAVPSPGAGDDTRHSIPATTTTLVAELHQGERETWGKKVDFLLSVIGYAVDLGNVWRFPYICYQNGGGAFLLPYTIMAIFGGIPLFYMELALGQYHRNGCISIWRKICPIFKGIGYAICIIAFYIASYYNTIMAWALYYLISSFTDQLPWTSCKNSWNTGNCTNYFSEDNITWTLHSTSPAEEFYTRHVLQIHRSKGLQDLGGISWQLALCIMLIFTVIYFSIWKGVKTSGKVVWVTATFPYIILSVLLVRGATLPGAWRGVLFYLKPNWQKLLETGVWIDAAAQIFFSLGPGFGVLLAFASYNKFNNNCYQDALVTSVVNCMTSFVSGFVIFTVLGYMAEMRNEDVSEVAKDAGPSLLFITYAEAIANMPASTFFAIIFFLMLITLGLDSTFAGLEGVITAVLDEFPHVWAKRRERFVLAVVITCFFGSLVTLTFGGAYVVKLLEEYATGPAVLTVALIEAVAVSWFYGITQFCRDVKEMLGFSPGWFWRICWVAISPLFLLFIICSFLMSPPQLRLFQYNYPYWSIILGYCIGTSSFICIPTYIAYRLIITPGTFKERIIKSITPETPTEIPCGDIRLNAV

pKi [1]	pKi [2]	SMILES
8.24	9.70	COCC(=O)Oc1ccc2c(c1)OC[C@@H]1C2=NO[C@H]1CN1CCN(C/C(C)=C/c2ccccc2)CC1
9.30	8.02	c1ccc2c(c1)NC[C@@H]1C2=NO[C@H]1CN1CCN(Cc2ccc3ccccc3c2)CC1
7.59	9.52	C/C(=C\c1ccccc1)CN1CCN(C[C@@H]2ON=C3c4ccc(OC(=O)C5CC5)cc4OC[C@H]32)CC1
7.89	9.30	C/C(=C\c1ccccc1)CN1CCN(C[C@@H]2ON=C3c4ccc(OC(=O)c5ccncc5)cc4OC[C@H]32)CC1
	8.77	C(=C\c1ccccc1)/CN1CCN(C[C@@H]2ON=C3c4ccccc4OC[C@H]32)CC1
7.92	8.80	C/C(=C\c1ccccc1)CN1CCN(C[C@@H]2ON=C3c4ccc(OC(=O)C(C)(C)C)cc4OC[C@H]32)CC1
8.85	8.20	COc1ccc2c(c1)C=C[C@@H]1C2=NO[C@H]1CN1CCN(Cc2ccc3ccccc3c2)CC1
7.77	9.70	CCOCCOCCOc1ccc2c(c1)OC[C@@H]1C2=NO[C@H]1CN1CCN(C/C(C)=C/c2ccccc2)CC1
8.46		C/C(=C\c1ccccc1)CN1CCN(C[C@@H]2ON=C3c4ccc(OCCN(C)C)cc4OC[C@H]32)CC1
6.98	8.40	COc1cc2c(cc1OC)N(C)C[C@@H]1C2=NO[C@H]1CN1CCN(CCCC(C)=Cc2ccccc2)CC1
8.05	10.00	COc1cc2c(cc1OC)C1=NO[C@@H](CN3CCN(C/C(C)=C/c4ccccc4)CC3)[C@@H]1CN2
7.25	9.30	C/C(=C\c1ccccc1)CN1CCN(C[C@@H]2ON=C3c4ccc(OC5CCCC5)cc4OC[C@H]32)CC1
	9.70	COc1ccc2c(c1)OC[C@@H]1C2=NO[C@H]1CN1CCN(C/C(C)=C/c2ccccc2)CC1
7.39	9.30	C=CC(=O)Oc1ccc2c(c1)OC[C@@H]1C2=NO[C@H]1CN1CCN(C/C(C)=C/c2ccccc2)CC1
7.64	8.57	CCNC(=O)N1C[C@@H]2C(=NO[C@H]2CN2CCN(C/C=C/c3ccccc3)CC2)c2ccccc21
8.11	9.70	CC(=O)Oc1ccc2c(c1)OC[C@@H]1C2=NO[C@H]1CN1CCN(C/C(C)=C/c2ccccc2)CC1
8.14	8.41	COc1ccc2c(c1)C=C[C@@H]1C2=NO[C@H]1CN1CCN(C/C=C/c2ccccc2)CC1
8.59	8.01	CCOC(=O)N1C[C@@H]2C(=NO[C@H]2CN2CCN(C/C=C/c3ccccc3)CC2)c2ccccc21
8.44		C/C(=C\c1ccccc1)CN1CCN(C[C@@H]2ON=C3c4ccc(O)cc4OC[C@H]32)CC1
6.82	7.64	COc1cc2c(cc1OC)C1=NO[C@@H](CN3CCN(Cc4ccc(Cl)cc4)CC3)[C@@H]1CN2
8.82	7.92	COc1cc2c(cc1OC)C1=NO[C@@H](CN3CCN(Cc4ccc5ccccc5c4)CC3)[C@@H]1CN2
6.97	6.95	C1=C[C@@H]2C(=NO[C@H]2CN2CCN(C/C=C/c3ccccc3)CC2)c2ccccc21
8.01	8.27	COc1cc2c(cc1OC)C1=NO[C@@H](CN3CCN(C/C=C/c4ccccc4)CC3)[C@@H]1CN2
7.66	< 6.00	COc1cc2c(cc1OC)C1=NO[C@@H](CN3CCN(Cc4ccc5ncccc5c4)CC3)[C@@H]1CN2
6.81	8.80	COc1cc2c(cc1OC)C1=NO[C@@H](CN3CCN(CCOc4ccc(F)cc4)CC3)[C@@H]1CN2
8.35	10.52	COCCOc1ccc2c(c1)OC[C@@H]1C2=NO[C@H]1CN1CCN(C/C(C)=C/c2ccccc2)CC1
7.80	8.35	CN1C[C@@H]2C(=NO[C@H]2CN2CCN(C/C=C/c3ccccc3)CC2)c2ccccc21
7.08	7.82	C(=C\c1ccccc1)/CN1CCN(C[C@@H]2ON=C3c4ccccc4NC[C@H]32)CC1
7.21	7.96	CC(=O)N1C[C@@H]2C(=NO[C@H]2CN2CCN(CCC/C=C/c3ccccc3)CC2)c2ccccc21
